ChEMBL document CHEMBL4007509, “Structural Optimizations of Thieno[3,2-b]pyrrole Derivatives for the Development of Metabolically Stable Inhibitors of Chikungunya Virus” (J Med Chem, 2017)

Tests used:
[1] = Cytotoxicity against HEK293T cells assessed as reduction in cell viability after 24 hrs by CellTiter-Glo luminescent assay; format: cell-based, HEK-293T; conditions: human
Procedure, shortened: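 HEK 293T cell viability was measured by CellTiter-Glo luminescence after 24 h exposure to serial dilutions. Data were normalized to untreated cells (100%) and reagent background (0%). CC50, the concentration reducing viability by 50%, came from a five-parameter asymmetric fit.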

Chikungunya virus [2] = experiment: Antiviral activity against full length Gaussia princeps Gluc-tagged Chikungunya virus IMT infected in HEK293T cells assessed as reduction in virus infection after 24 hrs by Gaussia luciferase reporter gene assay; format: functional, cell-based; conditions: HEK-293T
[3] = Half life in human liver microsomes; format: ADME, microsome
Procedure, shortened: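 Compounds were incubated with human liver microsomes. Half-life = ln(2)/slope, where the slope is ln(% detected) plotted against time, using the mean of at least 3 independent experiments.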

[4] = Selectivity index, ratio of CC50 for HEK293T cells to EC50 for full length Gaussia princeps Gluc-tagged Chikungunya virus IMT; format: toxicity; conditions: human, read-out: Ratio CC50/EC50
Chikungunya virus [5] = experiment: Antiviral activity against wild type Chikungunya virus IMT infected in HEK293T cells assessed as reduction in virus infection after 24 hrs by FITC immunofluorescence-based single cell quantification high content screening assay; format: functional; conditions: HEK-293T
Chikungunya virus [6] = experiment: Antiviral activity against full length gluc-tagged Chikungunya virus 2008 Singapore SGP11 infected in HEK293T cells assessed as reduction in virus infection after 24 hrs by gaussia luciferase reporter gene assay; format: functional, cell-based; conditions: 2008 Singapore SGP11, HEK-293T
Chikungunya virus [7] = experiment: Antiviral activity against full length gluc-tagged Chikungunya virus 2013 Caribbean CNR20235 infected in HEK293T cells assessed as reduction in virus infection after 24 hrs by gaussia luciferase reporter gene assay; format: functional, cell-based; conditions: 2013 Caribbean CNR20235, HEK-293T
Chikungunya virus [8] = experiment: Antiviral activity against full length gluc-tagged Chikungunya virus IMT infected in human BJ cells assessed as reduction in virus infection after 24 hrs by gaussia luciferase reporter gene assay; format: functional, cell-based
[9] = Cytotoxicity against human BJ cells assessed as reduction in cell viability after 24 hrs by CellTiter-Glo luminescent assay; format: cell-based
Procedure, shortened: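 BJ human fibroblast viability was measured by CellTiter-Glo luminescence after 24 h exposure to serial dilutions. Data were normalized to untreated cells (100%) and reagent background (0%). CC50 came from a five-parameter asymmetric fit.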

SMILES: CCCNC(=O)[C@H]1CC[C@@H](NC(=O)c2cc3sc(Br)cc3n2Cc2ccc(OC)cc2)CC1
- CC50 at 24 h [1]: > 100 µM
- EC50 (Chikungunya virus [2]): > 100 µM

SMILES: CCCNC(=O)C1CCN(C(=O)c2cc3sc(C#N)cc3n2Cc2ccc(OC)cc2)CC1
- half-life [3]: 11.2 min

SMILES: CCCNC(=O)C1CCN(C(=O)c2cc3sccc3n2Cc2ccc(OC)cc2)CC1
- EC50 (Chikungunya virus [2]): 7 µM
- selectivity ratio [4]: 2.7
- half-life [3]: 10.6 min

SMILES: CCCNC(=O)C1CN(C(=O)c2cc3sc(Br)cc3n2Cc2ccc(OC)cc2)C1
- CC50 at 24 h [1]: > 100 µM
- EC50 (Chikungunya virus [2]): 13.6 µM
- selectivity ratio [4]: > 7.4
- half-life [3]: 7.73 min

SMILES: CCCNC(=O)C1CCN(C(=O)c2cccn2Cc2ccc(OC)cc2)CC1
- CC50 at 24 h [1]: > 100 µM
- EC50 (Chikungunya virus [2]): 25.7 µM
- selectivity ratio [4]: > 3.9
- half-life [3]: 6.71 min

SMILES: CCCNC(=O)[C@@H]1C[C@H]2CCC[C@@H](C1)[C@@H]2NC(=O)c1cc2scnc2n1Cc1ccc(OC)cc1
- CC50 at 24 h [1]: > 25 µM
- EC50 (Chikungunya virus [2]): 11.4 µM
- selectivity ratio [4]: > 2.2
- half-life [3]: 44.6 min

SMILES: CCCNC(=O)C1CCN(C(=O)c2cc3[nH]ccc3n2Cc2ccc(OC)cc2)CC1
- CC50 at 24 h [1]: > 100 µM
- EC50 (Chikungunya virus [2]): 11.4 µM
- selectivity ratio [4]: > 8.8
- half-life [3]: 23.1 min

SMILES: [2H]C([2H])(c1ccc(OC)cc1)n1c(C(=O)N2CCC(C(=O)NC([2H])(C([2H])([2H])[2H])C([2H])([2H])[2H])CC2)cc2sc(Br)cc21
- EC50 (Chikungunya virus [5]): 2 µM
- CC50 at 24 h [1]: > 100 µM
- EC50 (Chikungunya virus [2]): 1.72 µM
- selectivity ratio [4]: > 58
- half-life [3]: 3.8 min

SMILES: CCCNC(=O)C1CC12CCN(C(=O)c1cc3sc(Br)cc3n1Cc1ccc(OC)cc1)CC2 (stereo not given)
- EC50 (Chikungunya virus [5]): 15.7 µM
- CC50 at 24 h [1]: > 100 µM
- EC50 (Chikungunya virus [2]): 9.35 µM
- selectivity ratio [4]: > 11
- half-life [3]: 5.83 min

SMILES: COc1ccc(Cn2c(C(=O)N3CCC(C(=O)NC(C)C)CC3)cc3sc(Br)cc32)cc1
- EC50 (Chikungunya virus [5]): 2.47 µM
- CC50 at 24 h [1]: > 100 µM
- EC50 (Chikungunya virus [2]): 1.95 µM
- selectivity ratio [4]: > 51
- half-life [3]: 3.76 min

SMILES: CCCNC(=O)[C@@H]1C[C@H]2CCC[C@@H](C1)[C@H]2NC(=O)c1cc2sc(Br)cc2n1Cc1ccc(OC)cc1
- CC50 at 24 h [1]: > 100 µM
- EC50 (Chikungunya virus [2]): > 100 µM

SMILES: CCCNC(=O)C1CCN(C(=O)c2cc3occc3n2Cc2ccc(OC)cc2)CC1
- EC50 (Chikungunya virus [5]): 5.24 µM
- CC50 at 24 h [1]: 37.2 µM
- EC50 (Chikungunya virus [2]): 6 µM
- selectivity ratio [4]: 6.2
- half-life [3]: 2.74 min

SMILES: CCCNC(=O)C1CCN(C(=O)c2cc3sc(Br)cc3n2Cc2ccc(OC)cc2)CC1
- CC50 at 24 h [1]: > 100 µM
- EC50 (Chikungunya virus [2]): 3.1 µM
- selectivity ratio [4]: > 32
- half-life [3]: 2.91 min

SMILES: CCCNC(=O)C1CCN(C(=O)c2cc3sc(-c4ccccc4)nc3n2Cc2ccc(OC)cc2)CC1
- EC50 (Chikungunya virus [5]): 5.63 µM
- CC50 at 24 h [1]: 22.9 µM
- EC50 (Chikungunya virus [2]): 3.02 µM
- selectivity ratio [4]: 7.6
- half-life [3]: 40.8 min

SMILES: CCCNC(=O)[C@@H]1C[C@H]2CCC[C@@H](C1)[C@@H]2NC(=O)c1cc2sc(-c3ccccc3)nc2n1Cc1ccc(OC)cc1
- EC50 (Chikungunya virus [5]): > 25 µM
- CC50 at 24 h [1]: > 100 µM
- EC50 (Chikungunya virus [2]): 5.32 µM
- selectivity ratio [4]: > 19
- half-life [3]: 27.2 min

SMILES: [2H]C([2H])(c1ccc(OC)cc1)n1c(C(=O)N2CCC(C(=O)NCCC)CC2)cc2sc(Br)cc21
- EC50 (Chikungunya virus [5]): 2.06 µM
- CC50 at 24 h [1]: > 100 µM
- EC50 (Chikungunya virus [2]): 2.03 µM
- selectivity ratio [4]: > 49
- half-life [3]: 3.53 min

SMILES: CCCNC(=O)[C@H]1[C@@H]2CCC[C@H]1CN(C(=O)c1cc3sc(Br)nc3n1Cc1ccc(OC)cc1)C2
- CC50 at 24 h [1]: 57.5 µM
- EC50 (Chikungunya virus [2]): 13.4 µM
- selectivity ratio [4]: 4.3
- half-life [3]: 2.89 min

SMILES: CCCNC(=O)C1CCN(C(=O)c2cc3ccsc3n2Cc2ccc(OC)cc2)CC1
- EC50 (Chikungunya virus [5]): 6.5 µM
- CC50 at 24 h [1]: 23.4 µM
- EC50 (Chikungunya virus [2]): 8.86 µM
- selectivity ratio [4]: 2.6
- half-life [3]: 4.08 min

SMILES: CCCNC(=O)C1CCN(C(=O)c2cc3scnc3n2Cc2ccc(OC)cc2)CC1
- EC50 (Chikungunya virus [5]): 4.72 µM
- CC50 at 24 h [1]: 19.1 µM
- EC50 (Chikungunya virus [2]): 4.56 µM
- selectivity ratio [4]: 4.2
- half-life [3]: 27.7 min

SMILES: CCCNC(=O)C1CCN(C(=O)c2cc3sccc3n2Cc2ccc(Cl)cc2)CC1
- half-life [3]: 10.3 min

SMILES: CCCNC(=O)C1CCN(C(=O)c2cc3sc(C)cc3n2Cc2ccc(OC)cc2)CC1
- half-life [3]: 2.69 min

SMILES: NC(=O)c1ncn([C@@H]2O[C@H](CO)[C@@H](O)[C@H]2O)n1 [RIBAVIRIN]
- CC50 at 24 h [1]: > 100 µM
- EC50 (Chikungunya virus [2]): 16.2 µM
- EC50 (Chikungunya virus [6]): 1.89 µM
- EC50 (Chikungunya virus [7]): 1.97 µM
- EC50 (Chikungunya virus [8]): 9.71 µM
- CC50 at 24 h [9]: > 100 µM
